Active and inactive are the calls of the source. The rule behind the calls is not given here.
Legend:
[1] = tested on: Leishmania braziliensis MHOM/BR/75/M2904; assay: Inhibition of promastigote form Leishmania braziliensis MHOM/BR/1975/M2904 Fe-SOD at 12.5 uM by NBT reduction assay relative to control
Method in brief: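 Promastigotes sonicated in sucrose/Tris-HCl/EDTA buffer, pH 7.8, and centrifuged. Protein precipitating at 35–85% ammonium sulphate desalted into 20 mM potassium phosphate with 1 mM EDTA, pH 7.8. Protein measured by Bradford. Fe-SOD activity read spectrophotometrically as inhibition of NBT reduction by superoxide, with compounds at 0.1–50. IC50 by linear regression of Kc values; three determinations; Newman-Keuls test vs control homogenate.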

Leishmania infantum = assay: Antileishmanial activity against promastigote form of Leishmania infantum MCAN/ES/2001/UCM-10 assessed as disorganized cytoplasm at IC25 concentration after 96 hrs by […] electron microscopic analysis relative to control; type: functional, organism-based
Method in brief: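 Promastigotes at 5 × 10^5 cells/mL in MTL medium with compound at IC25 for 96 h. Ultrastructure examined by transmission electron microscopy against untreated control parasites.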

**Q.** Which results are given for Cl.c1cncc(CNCCN2CCNCc3cccc(n3)CNCC2)c1?
**A.** inhibition [1]: 100%; Activity (Leishmania infantum): Active

From ChEMBL document CHEMBL2331406, “In vitro activity of scorpiand-like azamacrocycle derivatives in promastigotes and intracellular amastigotes of Leishmania infantum and Leishmania braziliensis” (Eur J Med Chem, 2013)
